Laboratory results from paper PMC8458982 (The Journal of Biological Chemistry, 2021).
Where a chain is given by its changes, count along the chain named. Where “and” joins values, the source holds several entries; their conditions need not be identical. Equal entries are not always repeated.

Legend:
[1] = biological target: mTRPC6 mutant ^mY704W (Mus musculus, UniProt Q61143, Y704W); test: whole-cell patch-clamp, mTRPC6 mutant Y704W; assay type: cell-based
Outline: (§1)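 Transiently transfected HEK293 cells expressing mouse or human TRPC6 WT, or sequence-verified mouse point mutants, recorded 24–48 h post-transfection. Conventional whole-cell clamp at −60 mV and 23 °C, gap-free; test compound applied by Y-tube. Pipette: CsCl/HEPES/BAPTA, 400 nM free Ca2+, pH 7.2. Bath: NaCl-based, 2 mM CaCl2, pH 7.4. EC50 from Hill fit of concentration–current data. Mutant screen used current ratios (10/5 μM or 3/1 μM). At least 3 transfection batches.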

[2] = test system: TRPC3/6/7; settings: read-out: EC50 (concentration yielding half maximum response); measured by patch-clamp rather than calcium imaging; cited from earlier work
[3] = biological target: mTRPC6 mutant ^mY704A (Mus musculus, UniProt Q61143, Y704A); test: whole-cell patch-clamp, mTRPC6 mutant Y704A; assay type: cell-based; settings: saturated agonist
mTRPC6 mutant ^mY704A, sequence (Q61143 whole entry Y704A): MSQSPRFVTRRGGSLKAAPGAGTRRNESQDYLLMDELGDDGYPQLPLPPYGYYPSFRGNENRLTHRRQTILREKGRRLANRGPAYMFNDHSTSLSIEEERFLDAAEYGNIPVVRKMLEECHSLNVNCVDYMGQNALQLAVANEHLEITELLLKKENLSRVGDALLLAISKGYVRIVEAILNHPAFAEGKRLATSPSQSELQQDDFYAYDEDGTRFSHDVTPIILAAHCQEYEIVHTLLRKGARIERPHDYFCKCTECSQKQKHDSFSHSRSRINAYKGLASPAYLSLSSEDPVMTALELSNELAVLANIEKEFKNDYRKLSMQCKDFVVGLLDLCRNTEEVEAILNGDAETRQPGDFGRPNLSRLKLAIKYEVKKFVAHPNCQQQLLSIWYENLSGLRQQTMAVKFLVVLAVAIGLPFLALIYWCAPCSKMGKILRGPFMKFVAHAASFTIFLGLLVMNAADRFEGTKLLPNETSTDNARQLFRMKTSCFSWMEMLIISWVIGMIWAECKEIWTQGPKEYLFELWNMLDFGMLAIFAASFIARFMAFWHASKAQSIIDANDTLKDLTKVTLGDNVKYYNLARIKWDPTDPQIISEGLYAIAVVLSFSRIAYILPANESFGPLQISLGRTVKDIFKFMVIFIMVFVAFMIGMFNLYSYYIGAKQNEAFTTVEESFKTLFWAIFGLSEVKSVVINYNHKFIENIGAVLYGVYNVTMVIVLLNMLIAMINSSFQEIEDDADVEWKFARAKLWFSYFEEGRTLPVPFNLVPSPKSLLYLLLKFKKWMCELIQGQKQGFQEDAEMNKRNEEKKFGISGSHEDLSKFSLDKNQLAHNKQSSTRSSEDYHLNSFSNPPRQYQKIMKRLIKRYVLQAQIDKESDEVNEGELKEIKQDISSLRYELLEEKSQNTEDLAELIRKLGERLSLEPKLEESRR
Outline: as §1

[4] = biological target: T1, mouse TRPC6 (mTRPC6-WT) (Mus musculus, UniProt Q61143); test: whole-cell patch-clamp, mTRPC6-WT expressed in HEK293 cells; assay type: cell-based
T1 sequence (Q61143 1-930): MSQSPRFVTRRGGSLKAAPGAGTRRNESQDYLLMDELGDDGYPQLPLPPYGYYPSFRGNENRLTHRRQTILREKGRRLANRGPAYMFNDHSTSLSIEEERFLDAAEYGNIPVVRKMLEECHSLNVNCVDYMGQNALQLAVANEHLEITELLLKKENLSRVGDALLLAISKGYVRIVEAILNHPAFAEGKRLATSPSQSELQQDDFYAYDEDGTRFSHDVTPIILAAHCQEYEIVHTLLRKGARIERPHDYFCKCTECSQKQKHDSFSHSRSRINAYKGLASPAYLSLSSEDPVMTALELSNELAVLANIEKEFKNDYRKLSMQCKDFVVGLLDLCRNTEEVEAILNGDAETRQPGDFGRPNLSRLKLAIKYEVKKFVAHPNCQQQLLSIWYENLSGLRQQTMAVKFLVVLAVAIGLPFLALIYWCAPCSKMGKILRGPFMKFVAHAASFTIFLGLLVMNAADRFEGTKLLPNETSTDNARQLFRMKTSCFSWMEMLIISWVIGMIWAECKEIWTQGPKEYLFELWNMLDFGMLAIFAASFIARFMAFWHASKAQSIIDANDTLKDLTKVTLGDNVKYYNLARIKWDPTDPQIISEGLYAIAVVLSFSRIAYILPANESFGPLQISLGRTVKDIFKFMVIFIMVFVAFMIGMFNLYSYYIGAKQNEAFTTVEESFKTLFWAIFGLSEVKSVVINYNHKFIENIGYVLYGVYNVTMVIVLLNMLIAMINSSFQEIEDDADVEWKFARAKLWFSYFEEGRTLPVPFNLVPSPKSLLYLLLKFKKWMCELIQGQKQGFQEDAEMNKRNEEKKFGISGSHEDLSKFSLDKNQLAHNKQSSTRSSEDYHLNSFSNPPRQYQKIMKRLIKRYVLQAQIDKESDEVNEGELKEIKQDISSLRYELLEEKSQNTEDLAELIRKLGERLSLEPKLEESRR
Outline: as §1

[5] = biological target: T2, mTRPC6 mutant ^mE672D (Mus musculus, UniProt Q61143, E672D); test: whole-cell patch-clamp, mTRPC6 mutant E672D; assay type: cell-based
T2 sequence (Q61143 1-930 E672D): T1 sequence (Q61143 1-930) with E672D
Outline: as §1

[6] = biological target: mTRPC6 mutant ^mW679F (Mus musculus, UniProt Q61143, W679F); test: whole-cell patch-clamp, mTRPC6 mutant W679F; assay type: cell-based; settings: saturated agonist
mTRPC6 mutant ^mW679F, sequence (Q61143 whole entry W679F): as the sequence (Q61143 whole entry Y704A) above, with W679F, A704Y counted along it
Outline: as §1

[7] = biological target: mTRPC6 mutant ^mK675R (Mus musculus, UniProt Q61143, K675R); test: whole-cell patch-clamp, mTRPC6 mutant K675R; assay type: cell-based
mTRPC6 mutant ^mK675R, sequence (Q61143 whole entry K675R): as the sequence (Q61143 whole entry Y704A) above, with K675R, A704Y counted along it
Outline: as §1

[8] = test system: mTRPC6 mutant ^mV687L; test: whole-cell patch-clamp, mTRPC6 mutant V687L; assay type: cell-based, mouse; settings: ^mV687L (S3 pocket)
Outline: as §1

[9] = biological target: mTRPC6 mutant ^mE700A (Mus musculus, UniProt Q61143, E700A); test: whole-cell patch-clamp, mTRPC6 mutant E700A; assay type: cell-based; settings: saturated agonist
mTRPC6 mutant ^mE700A, sequence (Q61143 whole entry E700A): as the sequence (Q61143 whole entry Y704A) above, with E700A, A704Y counted along it
Outline: as §1

[10] = biological target: mTRPC6 mutant ^mW679A (Mus musculus, UniProt Q61143, W679A); test: whole-cell patch-clamp, mTRPC6 mutant W679A; assay type: cell-based; settings: saturated agonist
mTRPC6 mutant ^mW679A, sequence (Q61143 whole entry W679A): as the sequence (Q61143 whole entry Y704A) above, with W679A, A704Y counted along it
Outline: as §1

[11] = biological target: hTRPC6 mutant ^hK676R (Homo sapiens, UniProt Q9Y210, K676R); test: whole-cell patch-clamp, hTRPC6 mutant K676R; assay type: cell-based
hTRPC6 mutant ^hK676R, sequence (Q9Y210 whole entry K676R): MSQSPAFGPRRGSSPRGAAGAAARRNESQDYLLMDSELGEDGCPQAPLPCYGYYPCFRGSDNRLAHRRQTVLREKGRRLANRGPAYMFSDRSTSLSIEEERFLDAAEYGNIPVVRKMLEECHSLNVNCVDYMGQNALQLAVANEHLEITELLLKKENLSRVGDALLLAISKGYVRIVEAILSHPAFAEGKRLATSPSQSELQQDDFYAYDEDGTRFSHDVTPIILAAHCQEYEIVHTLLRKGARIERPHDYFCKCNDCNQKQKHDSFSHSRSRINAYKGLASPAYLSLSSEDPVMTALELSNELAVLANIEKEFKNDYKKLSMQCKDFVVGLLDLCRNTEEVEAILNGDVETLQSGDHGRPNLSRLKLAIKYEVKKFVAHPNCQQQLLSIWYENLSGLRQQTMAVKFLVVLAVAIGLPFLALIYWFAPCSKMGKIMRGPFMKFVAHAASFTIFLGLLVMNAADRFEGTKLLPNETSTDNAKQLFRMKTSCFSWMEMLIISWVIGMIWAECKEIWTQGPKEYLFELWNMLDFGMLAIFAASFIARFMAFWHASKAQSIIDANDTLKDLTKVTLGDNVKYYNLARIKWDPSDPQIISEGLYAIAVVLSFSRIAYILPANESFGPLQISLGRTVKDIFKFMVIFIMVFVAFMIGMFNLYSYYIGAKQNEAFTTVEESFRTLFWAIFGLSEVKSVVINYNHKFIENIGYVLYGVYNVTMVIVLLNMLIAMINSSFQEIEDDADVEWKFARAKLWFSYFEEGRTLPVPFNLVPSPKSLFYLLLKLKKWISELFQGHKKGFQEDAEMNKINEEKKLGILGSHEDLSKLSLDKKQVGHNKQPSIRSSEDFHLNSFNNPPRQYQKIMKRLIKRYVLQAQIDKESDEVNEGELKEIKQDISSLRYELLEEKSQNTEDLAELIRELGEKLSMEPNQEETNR

mTRPC6 mutant ^mY704W, sequence (Q61143 whole entry Y704W): as the sequence (Q61143 whole entry Y704A) above, with A704W counted along it

Q: Which results are given for CCOC(=O)N1CCC(c2cc(O)n3nc(C)c(-c4ccc(F)cc4)c3n2)CC1 [M085, Ethyl 4-(3-(4-fluorophenyl)-7-hydroxy-2-methylpyrazolo[1,5-a]pyrimidin-5-yl)piperidine-1-carboxylate]?
A: EC50 [1]: 26.7 ± 4.04 µM; Imax (maximal current density) ([1]; ^mY704W, 100 μM agonist): 3.27 ± 1.12 pA/pF; EC50 [2]: 4.66 ± 0.03 µM; agonist-induced current [3]: disappearance; EC50 ([4]; EC50 of channel activation, mTRPC6-WT, whole-cell, −60 mV, Hill fit): ~5 µM and 3.8 µM; ratio of M085 activation current I10 μM/I5 μM ([4]; mTRPC6-WT): 1.65 ± 0.21; Imax (maximal current density) ([4]; mTRPC6-WT, 30 μM M085 (saturated)): 75.11 ± 14.20 pA/pF; effect of DTNB on agonist-mediated activation ([4]; mTRPC6-WT, DTNB covalent modification): no effect; saturation concentration ([4]; mTRPC6 activation): approximately 10 μM; EC50 [5]: 25.1 ± 5.64 µM; ratio of M085 activation current I10 μM/I5 μM ([5]; ^mE672D (S2 pocket)): 3.27 ± 0.91; Imax (maximal current density) ([5]; ^mE672D, 100 μM agonist): 10.28 ± 1.19 pA/pF; agonist-induced current (channel function) [6]: complete loss of function; EC50 [7]: 6.9 ± 2.36 µM; Imax (maximal current density) ([7]; ^mK675R, 100 μM agonist): 8.26 ± 0.62 pA/pF; ratio of M085 activation current I10 μM/I5 μM [8]: 1.13 ± 0.26; agonist-induced current [9]: disappearance; agonist-induced current [10]: disappearance; EC50 [11]: 44 ± 5.75 µM
